ChEMBL document CHEMBL4145591, “Phenotypic Screening To Discover Novel Chemical Series as Efficient Antihemorrhagic Agents” (ACS Med Chem Lett, 2018)
Calls of active or inactive are those of the source. No cut-off for these calls is given here.

Key:
Stromelysin-1 = Stromelysin-1 (Homo sapiens, UniProt P08254); test: Inhibition of MMP3 (unknown origin) using fluorescently-labeled substrate measured every min for 1 min
Stromelysin-2 = Stromelysin-2 (Homo sapiens, UniProt P09238); test: Inhibition of MMP10 (unknown origin) using fluorescently-labeled substrate measured every min for 1 min
[1] = Solubility of the compound in saline solution at 10 mM; assay type: physicochemical; conditions: buffer, 10000 µM
Mus musculus [2] = test: Antifibrinolytic activity in tPA-induced C57Bl6 mouse hyperfibrinolytic tail bleeding model assessed as bleeding time at 1 mg/kg, iv administered for 5 mins post tPA challenge for 5 mins measured up to 30 mins by spectrophotometric method (reference value: 29.28 +/- 0.4 min); assay type: functional
[3] = Cytotoxicity against human THLE2 cells assessed as decrease in cell viability after 72 hrs by luminescence assay; assay type: cell-based; conditions: THLE-2 cells, read-out: LC50
Summary of the method: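 Healthy human hepatic THLE-2 line; compounds incubated with cells for 72 hours, then viability measured. Cytotoxicity reported as LC50.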

[4] = Therapeutic index, ratio of LC50 for human THLE2 cells to EC50 for antifibrinolytic activity in human whole blood; assay type: toxicity
Summary of the method: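 THLE-2 healthy hepatic cells were exposed to compound for 72 hours and cell viability was read to give LC50. Antifibrinolytic EC50 came from thromboelastography in triplicate or duplicate. The index is LC50 relative to EC50, expressed in log units.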

[5] = target: Matrix metalloproteinase-14 (Homo sapiens) (UniProt P50281); test: Inhibition of recombinant human MMP14 at 10 uM after 60 mins by fluorescence assay
[6] = target: T1, Matrilysin (Homo sapiens) (UniProt P09237); test: Inhibition of recombinant human MMP7 at 10 uM after 45 mins by fluorescence assay
T1 sequence (whole entry): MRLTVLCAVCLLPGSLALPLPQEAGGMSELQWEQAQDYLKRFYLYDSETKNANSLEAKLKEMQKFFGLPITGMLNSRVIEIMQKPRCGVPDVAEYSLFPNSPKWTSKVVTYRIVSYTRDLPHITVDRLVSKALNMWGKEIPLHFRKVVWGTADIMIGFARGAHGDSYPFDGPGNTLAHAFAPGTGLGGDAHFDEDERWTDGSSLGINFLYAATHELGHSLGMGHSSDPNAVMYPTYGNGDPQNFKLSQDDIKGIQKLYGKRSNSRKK

Homo sapiens = species on record: Homo sapiens; test: Effect on plasminogen/tPA (unknown origin) activity assessed as plasmin generation at 0.01 to 10 uM using S2251 as substrate incubated for 15 mins followed by substrate addition measured after 30 mins
[7] = target: Tissue-type plasminogen activator (Homo sapiens) (UniProt P00750); test: Effect on tPA (unknown origin) activity at 0.01 to 10 uM incubated for 15 mins
[8] = target: Prothrombin (Homo sapiens) (UniProt P00734); test: Effect on human plasma thrombin activity at 0.01 to 10 uM using S2238 as substrate incubated for 15 mins followed by substrate addition measured after 30 mins
Mus musculus [9] = species on record: Mus musculus; test: Potency index, ratio of bleeding time for tranexamic acid to bleeding time for test compound in tPA-induced C57Bl6 mouse hyperfibrinolytic tail bleeding model; assay type: functional

Sequence of Stromelysin-1 (P08254 whole entry): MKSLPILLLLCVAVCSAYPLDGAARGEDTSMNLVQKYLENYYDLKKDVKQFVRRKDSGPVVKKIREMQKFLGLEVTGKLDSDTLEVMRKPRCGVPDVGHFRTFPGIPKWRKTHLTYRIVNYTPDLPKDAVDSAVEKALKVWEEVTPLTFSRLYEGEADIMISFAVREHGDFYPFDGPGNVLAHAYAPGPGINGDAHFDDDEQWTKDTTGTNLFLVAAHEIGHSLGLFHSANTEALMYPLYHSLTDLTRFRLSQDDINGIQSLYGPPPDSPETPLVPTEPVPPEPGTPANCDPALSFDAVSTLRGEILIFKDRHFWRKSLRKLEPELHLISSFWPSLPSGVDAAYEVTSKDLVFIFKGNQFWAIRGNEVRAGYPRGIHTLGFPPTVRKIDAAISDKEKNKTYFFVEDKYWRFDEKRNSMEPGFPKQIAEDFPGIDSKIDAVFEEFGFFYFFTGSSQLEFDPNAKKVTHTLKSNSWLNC
Sequence of Stromelysin-2 (P09238 whole entry): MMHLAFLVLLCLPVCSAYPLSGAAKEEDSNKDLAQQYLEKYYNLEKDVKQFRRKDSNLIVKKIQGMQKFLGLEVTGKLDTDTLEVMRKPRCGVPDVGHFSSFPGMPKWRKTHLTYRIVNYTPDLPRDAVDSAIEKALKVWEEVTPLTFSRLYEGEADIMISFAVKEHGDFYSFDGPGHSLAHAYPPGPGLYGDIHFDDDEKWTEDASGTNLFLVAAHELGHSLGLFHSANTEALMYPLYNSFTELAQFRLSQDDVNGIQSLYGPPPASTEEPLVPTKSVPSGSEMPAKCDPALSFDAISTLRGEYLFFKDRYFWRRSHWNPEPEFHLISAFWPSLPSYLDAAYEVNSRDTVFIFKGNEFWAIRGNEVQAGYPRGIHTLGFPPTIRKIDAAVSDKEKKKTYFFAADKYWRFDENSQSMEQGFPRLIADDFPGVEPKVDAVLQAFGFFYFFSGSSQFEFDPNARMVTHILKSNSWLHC
Sequence of Tissue-type plasminogen activator (Homo sapiens) (P00750 36-562 limits assumed): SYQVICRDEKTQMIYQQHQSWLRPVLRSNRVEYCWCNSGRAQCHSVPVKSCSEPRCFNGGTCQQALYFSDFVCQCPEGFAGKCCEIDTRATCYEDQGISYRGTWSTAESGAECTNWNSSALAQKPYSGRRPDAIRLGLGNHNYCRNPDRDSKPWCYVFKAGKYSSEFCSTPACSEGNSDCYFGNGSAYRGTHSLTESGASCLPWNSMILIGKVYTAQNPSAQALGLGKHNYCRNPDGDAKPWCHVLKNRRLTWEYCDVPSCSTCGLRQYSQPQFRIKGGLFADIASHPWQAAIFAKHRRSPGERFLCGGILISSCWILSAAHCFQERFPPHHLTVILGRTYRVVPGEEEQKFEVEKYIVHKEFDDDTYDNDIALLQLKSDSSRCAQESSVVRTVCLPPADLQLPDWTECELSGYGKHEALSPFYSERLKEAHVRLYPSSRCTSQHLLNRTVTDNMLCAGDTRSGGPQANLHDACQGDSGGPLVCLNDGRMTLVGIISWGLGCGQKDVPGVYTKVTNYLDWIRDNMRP

SMILES	IC50 (Stromelysin-1)	IC50 (Stromelysin-2)	further results
Nc1ccccc1NC(=O)C1(S(=O)(=O)c2ccc(NC3CCCCC3)cc2)CCC2(CCNCC2)C1 (stereo not drawn)	> 10 µM	> 10 µM	solubility [1]: Soluble; Time (Mus musculus [2]): 6.58 min; CC50 at 72 h [3]: 43.8 µM; log(ratio) [4]: >= 2.039
Nc1ccc(-c2ccccc2)cc1NC(=O)C1(S(=O)(=O)c2ccc(Oc3ccc(OC(F)(F)F)cc3)cc2)CCC2(CCNCC2)C1 (stereo not drawn)	> 10 µM	> 10 µM	CC50 at 72 h [3]: 3.53 µM; log(ratio) [4]: >= 0.946
O=C(Oc1ccccc1)C1(S(=O)(=O)c2ccc(Oc3ccc(OC(F)(F)F)cc3)cc2)CCC2(CCNCC2)C1 (stereo not drawn)	> 10 µM	> 10 µM	CC50 at 72 h [3]: 3.9 µM; log(ratio) [4]: 0.637
CS(=O)(=O)NC(=O)C1(S(=O)(=O)c2ccc(Oc3ccc(OC(F)(F)F)cc3)cc2)CCC2(CCNCC2)C1 (stereo not drawn)	> 10 µM	> 10 µM	
O=C(Nc1nccs1)C1(S(=O)(=O)c2ccc(Oc3ccc(OC(F)(F)F)cc3)cc2)CCC2(CCNCC2)C1 (stereo not drawn)	> 10 µM	> 10 µM	
O=C(OCc1ccccc1)C1(S(=O)(=O)c2ccc(Oc3ccc(OC(F)(F)F)cc3)cc2)CCC2(CCNCC2)C1 (stereo not drawn)	> 10 µM	> 10 µM	
O=S(=O)(c1ccc(Oc2ccc(OC(F)(F)F)cc2)cc1)C1CCC2(CCNCC2)C1 (stereo not drawn)	> 10 µM	> 10 µM	
Nc1ccccc1NC(=O)C1(S(=O)(=O)c2ccc(Oc3ccc(OC(F)(F)F)cc3)c(Cl)c2)CCC2(CCNCC2)C1 (stereo not drawn)	> 10 µM	> 10 µM	
CCCN1CCC2(CC1)CCC(C(=O)NC(=O)NC)(S(=O)(=O)c1ccc(Oc3ccc(OC(F)(F)F)cc3)cc1)C2 (stereo not drawn)	> 10 µM	> 10 µM	
COc1ccc(N)c(NC(=O)C2(S(=O)(=O)c3ccc(Oc4ccc(OC(F)(F)F)cc4)cc3)CCC3(CCNCC3)C2)c1 (stereo not drawn)	> 10 µM	> 10 µM	
Nc1ccc(-c2cccs2)cc1NC(=O)C1(S(=O)(=O)c2ccc(Oc3ccc(OC(F)(F)F)cc3)cc2)CCC2(CCNCC2)C1 (stereo not drawn)	> 10 µM	> 10 µM	CC50 at 72 h [3]: 2.8 µM; log(ratio) [4]: 0.493
C#CCCCN1CCC2(CC1)CCC(C(=O)Nc1ccccc1N)(S(=O)(=O)c1ccc(C(=O)c3ccccc3)cc1)C2 (stereo not drawn)	> 10 µM	> 10 µM	CC50 at 72 h [3]: 43.5 µM; inhibition [5]: inactive; inhibition [6]: inactive
CNC(=O)NC(=O)C1(S(=O)(=O)c2ccc(Oc3ccc(OC(F)(F)F)cc3)cc2)CCC2(CCNCC2)C1 (stereo not drawn)	> 10 µM	> 10 µM	solubility [1]: Soluble; Time (Mus musculus [2]): 20.24 min; CC50 at 72 h [3]: 16.2 µM; log(ratio) [4]: >= 1.607
CNC(=O)NC(=O)C1(S(=O)(=O)c2ccc(OC)c(Cl)c2)CCC2(CCNCC2)C1 (stereo not drawn)	> 10 µM	> 10 µM	
Nc1ccccc1NC(=O)C1(S(=O)(=O)c2ccc(Oc3ccc(OC(F)(F)F)cc3)cc2)CCC2(CCNCC2)C1 (stereo not drawn)	> 10 µM	> 10 µM	CC50 at 72 h [3]: 7.22 µM; log(ratio) [4]: 0.904
CCCN1CCC2(CC1)CCC(C(=O)Nc1ccccc1N)(S(=O)(=O)c1ccc(Oc3ccc(OC(F)(F)F)cc3)cc1)C2 (stereo not drawn)	> 10 µM	> 10 µM	Activity (Homo sapiens): inactive; Activity [7]: inactive; Time (Mus musculus [2]): 3.61 min; Activity [8]: inactive; CC50 at 72 h [3]: 3.94 µM; inhibition [5]: inactive; fold change (FC) (Mus musculus [9]): 3; log(ratio) [4]: >= 0.993; inhibition [6]: inactive

Now from value to molecule, other results behind:

IC50 (Stromelysin-1)	IC50 (Stromelysin-2)	SMILES	further results
> 10 µM	> 10 µM	CNC(=O)NC(=O)C1(S(=O)(=O)c2ccc(Oc3ccc(OC)cc3)c(Cl)c2)CCC2(CCNCC2)C1 (stereo not drawn)	
> 10 µM	> 10 µM	O=C(Nc1ccccc1O)C1(S(=O)(=O)c2ccc(Oc3ccc(OC(F)(F)F)cc3)cc2)CCC2(CCNCC2)C1 (stereo not drawn)	
> 10 µM	> 10 µM	NC(=O)C1(S(=O)(=O)c2ccc(Oc3ccc(OC(F)(F)F)cc3)cc2)CCC2(CCNCC2)C1 (stereo not drawn)	
> 10 µM	> 10 µM	CN(C)S(=O)(=O)NC(=O)C1(S(=O)(=O)c2ccc(Oc3ccc(OC(F)(F)F)cc3)cc2)CCC2(CCNCC2)C1 (stereo not drawn)	
> 10 µM	> 10 µM	CON(C)C(=O)C1(S(=O)(=O)c2ccc(Oc3ccc(OC(F)(F)F)cc3)cc2)CCC2(CCNCC2)C1 (stereo not drawn)	
> 10 µM	> 10 µM	COC(=O)C1(S(=O)(=O)c2ccc(Oc3ccc(OC(F)(F)F)cc3)cc2)CCC2(CCNCC2)C1 (stereo not drawn)	
> 10 µM	> 10 µM	COc1ccc(S(=O)(=O)C2(C(=O)Nc3cc(-c4ccccc4)ccc3N)CCC3(CCNCC3)C2)cc1Cl (stereo not drawn)	
> 10 µM	> 10 µM	COc1ccc(S(=O)(=O)C2(C(=O)Nc3ccccc3N)CCC3(CCNCC3)C2)cc1Cl (stereo not drawn)	
> 10 µM	> 10 µM	Nc1ccc(F)cc1NC(=O)C1(S(=O)(=O)c2ccc(Oc3ccc(OC(F)(F)F)cc3)cc2)CCC2(CCNCC2)C1 (stereo not drawn)	
> 10 µM	> 10 µM	O=C(O)C1(S(=O)(=O)c2ccc(Oc3ccc(OC(F)(F)F)cc3)cc2)CCC2(CCNCC2)C1 (stereo not drawn)	
> 10 µM	> 10 µM	O=S(=O)(c1ccc(Oc2ccc(OC(F)(F)F)cc2)cc1)C1(CO)CCC2(CCNCC2)C1 (stereo not drawn)	
> 10 µM	> 10 µM	O=C1CN(C(=O)C2(S(=O)(=O)c3ccc(Oc4ccc(OC(F)(F)F)cc4)cc3)CCC3(CCNCC3)C2)CCN1 (stereo not drawn)	
> 10 µM	> 10 µM	COc1ccc(Oc2ccc(S(=O)(=O)C3(C(=O)Nc4ccccc4N)CCC4(CCNCC4)C3)cc2Cl)cc1 (stereo not drawn)	
> 10 µM	> 10 µM	Nc1ccccc1NC(=O)C1(S(=O)(=O)c2ccccc2NC2CCCCC2)CCC2(CCNCC2)C1 (stereo not drawn)	solubility [1]: Soluble
> 10 µM	> 10 µM	Cc1ccc(-c2ccc(N)c(NC(=O)C3(S(=O)(=O)c4ccc(Oc5ccc(OC(F)(F)F)cc5)cc4)CCC4(CCNCC4)C3)c2)o1 (stereo not drawn)	
> 10 µM	> 10 µM	O=C(Nc1ccccn1)C1(S(=O)(=O)c2ccc(Oc3ccc(OC(F)(F)F)cc3)cc2)CCC2(CCNCC2)C1 (stereo not drawn)	
